Reference: ChEMBL document CHEMBL4043220, “Rational design of conformationally constrained oxazolidinone-fused 1,2,3,4-tetrahydroisoquinoline derivatives as potential PDE4 inhibitors” (Bioorg Med Chem, 2017)

Key:
[1] = biological target: T1, 3',5'-cyclic-AMP phosphodiesterase 4B (Homo sapiens, UniProt Q07343); assay: Inhibition of PDE4B isolated from human U937 cells using [3H]-cAMP incubated for 30 mins
[2] = biological target: 3',5'-cyclic-AMP phosphodiesterase 4D (Homo sapiens, UniProt Q08499); assay: Inhibition of PDE4D isolated from human U937 cells using [3H]-cAMP incubated for 30 mins
PBMC [3] = assay: Inhibition of LPS-induced TNFalpha production in human PBMC pre-incubated for 30 mins before LPS stimulation for 18 hrs by TR-FRET assay; format: functional, cell-based
Method in brief: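 PBMCs isolated from buffy coats (blood diluted 1:1 saline) and suspended at 5 × 10⁵ cells/mL in RPMI 1640 with 0.5% human serum albumin, pen/strep, 2 mM L-glutamine. 30 min compound pre-incubation, then 18 h LPS stimulation; supernatant TNF-α by TR-FRET (665 nm signal, 620 nm control); IC50 in μM.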

Rattus norvegicus = assay: Inhibition of LPS-induced neutropenia in Sprague-Dawley rat model of asthma assessed as reduction in neutrophils in BAL fluid at 10 mg/kg, po pre-treated 30 mins before LPS challenge and measured 6 hrs after LPS injection relative to untreated control; format: functional; conditions: in the assay text read “neutrophilia” for “neutropenia”
Method in brief: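 Male Sprague Dawley rats acclimatized one week, randomized by weight (n = 6). Compound at 10 mg/kg po in 0.25% carboxymethyl cellulose vehicle given 30 min before 40 min exposure to 100 μg/mL E. coli LPS (B4). BAL at 6 h after exposure; total cell count and differential count versus control.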

Mus musculus = assay: Inhibition of LPS-induced TNFalpha production in Swiss Albino mouse model of sepsis at 10 mg/kg, po pre-treated 30 mins before LPS challenge and measured 90 mins post LPS injection by ELISA method relative to untreated control; format: functional
Method in brief: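 Female Swiss albino mice, weight-matched groups (n = 6), fasted 20 h with water; test compound given orally at 10 mg/kg as suspension in 0.5% Tween 80 / 0.25% sodium CMC, controls vehicle only. 30 min later 500 μg E. coli LPS (B4) i.p. in phosphate buffer; retro-orbital bleed at 90 min, serum TNF-α by mouse ELISA.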

PDE1A = PDE1A (Homo sapiens, UniProt P54750); assay: Inhibition of human PDE1A at 100 uM
PDE2A = PDE2A (Homo sapiens, UniProt O00408); assay: Inhibition of human PDE2A at 100 uM
PDE10A = PDE10A (Homo sapiens, UniProt Q9Y233); assay: Inhibition of human PDE10A at 100 uM
PDE5A = PDE5A (Homo sapiens, UniProt O76074); assay: Inhibition of human PDE5A at 100 uM
PDE7A = PDE7A (Homo sapiens, UniProt Q13946); assay: Inhibition of human PDE7A at 100 uM
PDE11A = PDE11A (Homo sapiens, UniProt Q9HCR9); assay: Inhibition of human PDE11A at 100 uM
PBMC [4] = assay: Potency index, ratio of IC50 for rolipram to IC50 for test compound for inhibition of LPS-induced TNFalpha production in human PBMC pre-incubated for 30 mins before LPS stimulation for 18 hrs by TR-FRET assay; format: functional
PDE9A = PDE9A (Homo sapiens, UniProt O76083); assay: Inhibition of human PDE9A at 100 uM
PDE6C = PDE6C (Homo sapiens, UniProt P51160); assay: Inhibition of human PDE6C at 100 uM
PDE3B = PDE3B (Homo sapiens, UniProt Q13370); assay: Inhibition of human PDE3B at 100 uM
[5] = biological target: T1, 3',5'-cyclic-AMP phosphodiesterase 4B; assay: Inhibition of human PDE4B at 100 uM
PDE8A = PDE8A (Homo sapiens, UniProt O60658); assay: Inhibition of human PDE8A at 100 uM

T1 sequence (Q07343 whole entry): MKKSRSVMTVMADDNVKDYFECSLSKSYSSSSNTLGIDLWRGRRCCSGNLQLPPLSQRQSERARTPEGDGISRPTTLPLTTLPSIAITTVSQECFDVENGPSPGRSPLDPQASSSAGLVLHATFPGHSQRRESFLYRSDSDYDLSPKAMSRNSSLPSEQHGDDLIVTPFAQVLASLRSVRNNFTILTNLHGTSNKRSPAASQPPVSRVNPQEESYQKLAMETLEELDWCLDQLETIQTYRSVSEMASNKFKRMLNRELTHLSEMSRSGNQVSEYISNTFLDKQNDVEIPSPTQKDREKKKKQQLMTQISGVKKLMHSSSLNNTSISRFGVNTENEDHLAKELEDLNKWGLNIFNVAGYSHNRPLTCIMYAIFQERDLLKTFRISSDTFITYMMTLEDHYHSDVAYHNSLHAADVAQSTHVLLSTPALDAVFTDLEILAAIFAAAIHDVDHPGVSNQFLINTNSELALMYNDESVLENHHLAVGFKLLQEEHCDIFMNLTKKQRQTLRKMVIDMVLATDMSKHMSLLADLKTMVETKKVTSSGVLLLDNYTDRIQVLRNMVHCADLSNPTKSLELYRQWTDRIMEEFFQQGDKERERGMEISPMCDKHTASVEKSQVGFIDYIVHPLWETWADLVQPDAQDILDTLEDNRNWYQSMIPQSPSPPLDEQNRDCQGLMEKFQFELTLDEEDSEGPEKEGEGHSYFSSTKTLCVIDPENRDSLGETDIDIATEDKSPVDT
Chain of 3',5'-cyclic-AMP phosphodiesterase 4D (Q08499 whole entry): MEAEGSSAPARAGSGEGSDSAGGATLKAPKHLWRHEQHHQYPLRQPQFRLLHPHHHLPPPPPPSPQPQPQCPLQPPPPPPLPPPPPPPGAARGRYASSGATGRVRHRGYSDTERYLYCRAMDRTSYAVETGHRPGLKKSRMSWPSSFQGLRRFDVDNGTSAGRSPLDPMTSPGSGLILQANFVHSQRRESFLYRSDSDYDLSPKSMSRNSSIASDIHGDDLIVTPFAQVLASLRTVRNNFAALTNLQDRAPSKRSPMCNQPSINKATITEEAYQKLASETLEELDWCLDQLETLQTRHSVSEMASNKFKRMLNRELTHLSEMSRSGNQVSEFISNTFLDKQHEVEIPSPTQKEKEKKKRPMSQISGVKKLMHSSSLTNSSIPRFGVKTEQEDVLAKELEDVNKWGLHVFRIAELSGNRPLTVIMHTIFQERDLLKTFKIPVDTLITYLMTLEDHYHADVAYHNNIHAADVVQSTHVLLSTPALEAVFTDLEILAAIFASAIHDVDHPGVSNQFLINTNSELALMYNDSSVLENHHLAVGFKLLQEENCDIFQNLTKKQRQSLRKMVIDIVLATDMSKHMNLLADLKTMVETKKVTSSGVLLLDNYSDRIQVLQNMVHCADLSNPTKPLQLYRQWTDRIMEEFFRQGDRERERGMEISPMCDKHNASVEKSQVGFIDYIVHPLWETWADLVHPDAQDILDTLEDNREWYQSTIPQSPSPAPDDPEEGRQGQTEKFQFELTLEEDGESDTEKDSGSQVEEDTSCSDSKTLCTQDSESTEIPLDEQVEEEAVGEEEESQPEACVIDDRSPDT
Chain of PDE10A (Q9Y233 whole entry): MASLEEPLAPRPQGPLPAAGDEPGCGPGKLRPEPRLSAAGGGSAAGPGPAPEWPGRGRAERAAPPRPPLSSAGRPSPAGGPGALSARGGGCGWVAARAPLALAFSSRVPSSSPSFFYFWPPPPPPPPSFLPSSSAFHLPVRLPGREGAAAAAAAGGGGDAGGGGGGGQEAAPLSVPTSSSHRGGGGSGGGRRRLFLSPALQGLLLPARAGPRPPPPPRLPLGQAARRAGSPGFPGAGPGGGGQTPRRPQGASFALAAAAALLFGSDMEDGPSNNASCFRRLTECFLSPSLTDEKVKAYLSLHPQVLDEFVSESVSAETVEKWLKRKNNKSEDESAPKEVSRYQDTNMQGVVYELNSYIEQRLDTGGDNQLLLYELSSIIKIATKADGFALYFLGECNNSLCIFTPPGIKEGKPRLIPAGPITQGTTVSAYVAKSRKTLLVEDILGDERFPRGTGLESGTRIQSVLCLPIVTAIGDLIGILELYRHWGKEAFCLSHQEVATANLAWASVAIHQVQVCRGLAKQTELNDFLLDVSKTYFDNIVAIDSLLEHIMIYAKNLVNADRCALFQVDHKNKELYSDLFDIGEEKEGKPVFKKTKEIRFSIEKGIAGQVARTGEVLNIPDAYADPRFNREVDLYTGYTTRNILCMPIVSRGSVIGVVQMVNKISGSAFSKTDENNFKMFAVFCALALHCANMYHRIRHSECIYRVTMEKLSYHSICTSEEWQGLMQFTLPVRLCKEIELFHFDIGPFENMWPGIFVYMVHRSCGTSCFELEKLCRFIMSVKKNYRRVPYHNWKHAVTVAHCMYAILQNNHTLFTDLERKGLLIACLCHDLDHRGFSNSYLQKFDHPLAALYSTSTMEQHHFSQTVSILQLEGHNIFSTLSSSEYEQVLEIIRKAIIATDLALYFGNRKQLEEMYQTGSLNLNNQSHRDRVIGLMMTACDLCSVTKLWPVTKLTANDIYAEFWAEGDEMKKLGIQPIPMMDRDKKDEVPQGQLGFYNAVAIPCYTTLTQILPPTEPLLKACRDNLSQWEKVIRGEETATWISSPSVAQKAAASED
Chain of PDE2A (O00408 whole entry): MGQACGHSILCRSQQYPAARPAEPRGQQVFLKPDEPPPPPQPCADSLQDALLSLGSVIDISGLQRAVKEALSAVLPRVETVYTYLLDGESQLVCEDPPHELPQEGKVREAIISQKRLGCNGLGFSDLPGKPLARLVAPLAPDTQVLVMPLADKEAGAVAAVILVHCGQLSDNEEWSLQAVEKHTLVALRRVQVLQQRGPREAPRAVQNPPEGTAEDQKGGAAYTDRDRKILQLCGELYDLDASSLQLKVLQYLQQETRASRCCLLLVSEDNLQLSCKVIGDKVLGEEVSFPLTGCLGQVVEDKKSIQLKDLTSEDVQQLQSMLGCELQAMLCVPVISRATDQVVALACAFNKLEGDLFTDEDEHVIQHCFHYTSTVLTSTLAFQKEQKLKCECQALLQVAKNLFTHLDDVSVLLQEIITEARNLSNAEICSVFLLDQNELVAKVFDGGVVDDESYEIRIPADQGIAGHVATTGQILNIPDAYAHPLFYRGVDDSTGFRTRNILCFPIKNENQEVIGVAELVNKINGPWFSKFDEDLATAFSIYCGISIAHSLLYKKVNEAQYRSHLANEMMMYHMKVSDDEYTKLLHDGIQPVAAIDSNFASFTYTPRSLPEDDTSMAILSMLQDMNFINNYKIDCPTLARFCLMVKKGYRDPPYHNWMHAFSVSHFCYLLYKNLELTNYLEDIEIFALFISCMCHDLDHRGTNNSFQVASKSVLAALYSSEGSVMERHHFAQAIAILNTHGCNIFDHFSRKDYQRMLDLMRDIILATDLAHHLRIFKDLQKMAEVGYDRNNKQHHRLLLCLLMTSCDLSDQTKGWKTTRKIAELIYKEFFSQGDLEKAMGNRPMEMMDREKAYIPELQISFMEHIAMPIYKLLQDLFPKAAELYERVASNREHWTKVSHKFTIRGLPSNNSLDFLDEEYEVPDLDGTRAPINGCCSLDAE
Chain of PDE6C (P51160 whole entry): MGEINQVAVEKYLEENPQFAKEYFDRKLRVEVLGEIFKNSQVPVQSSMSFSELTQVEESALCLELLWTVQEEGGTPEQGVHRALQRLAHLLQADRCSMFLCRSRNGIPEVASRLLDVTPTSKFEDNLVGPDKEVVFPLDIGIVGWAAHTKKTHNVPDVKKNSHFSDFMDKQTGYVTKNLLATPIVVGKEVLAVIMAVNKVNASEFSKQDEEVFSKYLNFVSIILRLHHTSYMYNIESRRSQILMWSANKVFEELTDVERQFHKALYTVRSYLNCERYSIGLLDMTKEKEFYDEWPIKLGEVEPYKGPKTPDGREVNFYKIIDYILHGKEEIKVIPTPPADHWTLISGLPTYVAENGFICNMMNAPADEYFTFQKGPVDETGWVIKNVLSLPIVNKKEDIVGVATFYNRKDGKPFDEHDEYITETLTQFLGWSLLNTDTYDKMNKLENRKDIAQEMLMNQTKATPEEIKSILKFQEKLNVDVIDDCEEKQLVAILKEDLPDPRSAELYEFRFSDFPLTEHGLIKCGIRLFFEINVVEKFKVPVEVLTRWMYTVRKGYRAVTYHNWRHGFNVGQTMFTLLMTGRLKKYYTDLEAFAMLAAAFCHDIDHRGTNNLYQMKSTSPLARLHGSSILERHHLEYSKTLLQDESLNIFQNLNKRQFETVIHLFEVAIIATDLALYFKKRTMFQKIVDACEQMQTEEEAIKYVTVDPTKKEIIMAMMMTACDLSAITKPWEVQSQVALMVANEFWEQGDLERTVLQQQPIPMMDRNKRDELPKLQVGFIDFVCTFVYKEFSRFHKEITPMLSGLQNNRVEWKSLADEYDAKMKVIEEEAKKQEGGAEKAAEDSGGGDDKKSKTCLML
Chain of PDE1A (P54750 whole entry): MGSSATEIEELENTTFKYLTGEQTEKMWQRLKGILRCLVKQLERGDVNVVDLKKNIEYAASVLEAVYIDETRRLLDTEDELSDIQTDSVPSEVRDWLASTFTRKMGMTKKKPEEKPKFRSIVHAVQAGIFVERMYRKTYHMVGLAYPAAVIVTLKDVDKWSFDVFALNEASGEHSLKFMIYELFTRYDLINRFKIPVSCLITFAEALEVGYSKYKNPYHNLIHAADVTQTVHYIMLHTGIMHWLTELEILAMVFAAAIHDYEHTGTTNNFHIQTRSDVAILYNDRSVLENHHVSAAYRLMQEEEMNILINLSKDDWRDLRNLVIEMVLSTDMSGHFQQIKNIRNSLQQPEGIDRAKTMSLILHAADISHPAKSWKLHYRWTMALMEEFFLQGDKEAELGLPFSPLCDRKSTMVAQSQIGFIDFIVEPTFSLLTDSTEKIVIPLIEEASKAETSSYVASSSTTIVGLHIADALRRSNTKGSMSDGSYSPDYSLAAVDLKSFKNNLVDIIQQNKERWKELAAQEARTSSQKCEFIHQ

Structure (SMILES)	IC50 [1]	IC50 [2]	IC50 (PBMC [3])	other results
COc1cc2c(cc1OC)CN1C(=O)OCC1C2 (racemic)	52100 nM			
COc1cc2c(cc1OC1CCCC1)C(c1ccccc1)N1C(=O)OCC1C2 (mixture of isomers)	1950 nM	31.6 µM	6.75 µM	inhibition in vivo at 10 mg/kg (Rattus norvegicus): 28.1%; inhibition in vivo at 10 mg/kg (Mus musculus): 40.4%
COc1cc2c(cc1OC1CCCCC1)CN1C(=O)OCC1C2 (racemic)	2620 nM	13.9 µM	8.4 µM	
COc1ccc(C2CNC(=O)C2)cc1OC1CCCC1 (configuration not stated) [ROLIPRAM]			10.8 µM	inhibition in vivo at 10 mg/kg (Rattus norvegicus): 32.3%; inhibition in vivo at 10 mg/kg (Mus musculus): 41%
CCCOc1cc2c(cc1OC)CC1COC(=O)N1C2 (racemic)	22400 nM			
COc1cc2c(cc1OCc1ccccc1)CN1C(=O)OCC1C2 (configuration not stated)	8180 nM			
COc1cc2c(cc1O)CN1C(=O)OCC1C2 (configuration not stated)	> 100000 nM			
COc1cc2c(cc1OC1CCCC1)CN1C(=O)OCC1C2 (racemic)	600 nM	5.13 µM	1.35 µM	inhibition at 100 µM (PDE1A): 12%; inhibition at 100 µM (PDE2A): 3%; inhibition at 100 µM (PDE10A): 1%; inhibition at 100 µM (PDE5A): 14%; inhibition at 100 µM (PDE7A): 5%; inhibition at 100 µM (PDE11A): 3%; Ratio IC50 (PBMC [4]): 7; inhibition at 100 µM (PDE9A): 2%; inhibition at 100 µM (PDE6C): 8%; inhibition in vivo at 10 mg/kg (Rattus norvegicus): 42.3%; inhibition at 100 µM (PDE3B): 5%; inhibition [5]: 100%; inhibition in vivo at 10 mg/kg (Mus musculus): 48.2%; inhibition at 100 µM (PDE8A): 12%
COc1cc2c(cc1OCC1CC1)CN1C(=O)OCC1C2 (racemic)	1300 nM	7.15 µM	9.58 µM	
CCCCCCOc1cc2c(cc1OC)CC1COC(=O)N1C2 (racemic)	6050 nM			
COc1cc2c(cc1OC1CCCC1)C(C)N1C(=O)OCC1C2 (mixture of isomers)	1350 nM	12.8 µM	2.6 µM	
CCCCCCC1c2cc(OC3CCCC3)c(OC)cc2CC2COC(=O)N21 (mixture of isomers)	2100 nM	23.1 µM	7.98 µM	
COc1cc2c(cc1OC1CCCC1)C(C1CCCCC1)N1C(=O)OCC1C2 (mixture of isomers)	2060 nM	26.7 µM	9.05 µM	
CCCCCOc1cc2c(cc1OC)CC1COC(=O)N1C2 (racemic)	4100 nM	23.3 µM		
